This passage reports IC50 and Activity results from ChEMBL document CHEMBL1828573, “Synthesis and biological evaluation of the glycoside (25R)-3β,16β-diacetoxy-22-oxocholest-5-en-26-yl β-d-glucopyranoside: a selective anticancer agent in cervicouterine cell lines” (Eur J Med Chem, 2011).

The source made the active and inactive calls. The calls are words filed in the database; no cut-off is given here.

Data set [1] concerns Ca-Ski. The experiment in a line: Antiproliferative activity human CaSki cells after 24 hrs by crystal violet staining. The format is functional, cell-based. The procedure, abridged: (§1)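 Cells in RPMI-1640 with 5% newborn calf serum, 37 °C, 5% CO2, exponential phase. Seeded at 7500 cells/well and grown 24 h, then exposed over a concentration range in ethanol vehicle; controls got 1% ethanol. After 24 h, crystal violet staining with absorbance at 590 nm. IC50 taken from the decrease in cell population.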

Data set [2] relates to PBMC. Nature of the data set: Antiproliferative activity human PBMC assessed as non-proliferating cells at 33.9 uM after 72 hrs using FITC-A staining by flow cytometry. The format is cell-based. Put shortly:
(§2)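 Enriched lymphocytes from one healthy donor: non-adherent cells kept after 1 h at 37 °C. Labelled with CFSE for 15 min at room temperature in the dark, quenched with NCS, washed. Plated at 2 × 10^5 cells/well, unstimulated, PHA-stimulated or treated, with ethanol 1% vehicle control. Five replicates, 72 h at 37 °C. Then 1% formaldehyde fixation and flow cytometry, ≥20,000 events.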

The nature of data set [3]: Cytotoxicity against human ViBo cells assessed as LDH release at IC50 after 24 hrs by spectrophotometry. Format: functional. In general terms: LDH in the medium is a marker of cell lysis.
In data set [4] the test system is HeLa. The experiment in a line: Cell cycle arrest at G2/M-phase in human HeLa cells at 29.5 to 33.9 uM after 24 hrs using propidium iodine staining by flow cytometry. Format: functional, cell-based. Put shortly:
(§3)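 Seeded at 10^5 cells/mL and grown 24 h, then exposed to 33.9 or 29.5 µM. Harvested with versene and fixed/permeabilized in 50% methanol in PBS. Treated with RNase (2.5 U/mL), stained with propidium iodide (0.2 mg/mL), DNA content analysed by G1, S, G2/M and SubG1.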
(Flow cytometry measures light scatter and fluorescence of single cells or particles in a stream.)

The subject of data set [5] is HeLa. The experiment in a line: Antiproliferative activity human HeLa cells after 24 hrs by crystal violet staining. The format is functional, cell-based. Put shortly:
as §1

The subject of data set [6] is HeLa. Nature of the data set: Cytotoxicity against human HeLa cells assessed as LDH release at IC50 after 24 hrs by spectrophotometry. Format: functional.
The nature of data set [7]: Antiproliferative activity human ViBo cells after 24 hrs by crystal violet staining. Format: functional, cell-based. The procedure, abridged:
as §1

The test system of data set [8] is ViBo. Nature of the data set: Induction of apoptosis in human ViBo cells assessed as DNA fragmentation at IC50 after 24 hrs by TUNEL assay. Format: functional, cell-based.
Data set [9] in a line: Cell cycle arrest at G2/M-phase in human ViBo cells at 29.5 to 33.9 uM after 24 hrs using propidium iodine staining by flow cytometry. The format is functional, cell-based. The procedure, abridged: as §3
Data set [10] deals with HeLa. The experiment in a line: Cell cycle arrest at S-phase in human HeLa cells at 29.5 to 33.9 uM after 24 hrs using propidium iodine staining by flow cytometry. Format: functional, cell-based. Put shortly: as §3
In data set [11] the test system is HeLa. The experiment in a line: Induction of apoptosis in human HeLa cells assessed as induction of active caspase-3 expression at 29.5 to 33.9 uM using FITC/DAPI staining by epifluorescence microscopy. Format: functional, cell-based. Put shortly:
(§4)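 Seeded at 5 × 10^4 cells/mL in RPMI-1640 with 5% NCS for 24 h, then treated with 33.9 or 29.5 µM. Formaldehyde fixation 15 min, 0.5% Triton X-100 permeabilization, blocking. Rabbit anti-active caspase-3 (1:50), then FITC goat anti-rabbit (1:200). DAPI counterstain; fluorescence microscopy.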

Data set [12] is described as follows: Cell cycle arrest at S-phase in human ViBo cells at 29.5 to 33.9 uM after 24 hrs using propidium iodine staining by flow cytometry. The format is functional, cell-based. The procedure, abridged: as §3
The subject of data set [13] is Ca-Ski. Nature of the data set: Cytotoxicity against human CaSki cells assessed as LDH release at IC50 after 24 hrs by spectrophotometry. The format is functional.
Data set [14] relates to Ca-Ski. The experiment in a line: Cell cycle arrest at G1-phase in human CaSki cells at 29.5 to 33.9 uM after 24 hrs using propidium iodine staining by flow cytometry. Format: functional, cell-based. The procedure, abridged:
as §3

Data set [15] deals with HeLa. The experiment in a line: Induction of apoptosis in human HeLa cells assessed as DNA fragmentation at IC50 after 24 hrs by TUNEL assay. Format: functional, cell-based.
The test system of data set [16] is Ca-Ski. The experiment in a line: Induction of apoptosis in human CaSki cells assessed as DNA fragmentation at IC50 after 24 hrs by TUNEL assay. Format: functional, cell-based.
Data set [17] relates to Ca-Ski. The experiment in a line: Induction of apoptosis in human CaSki cells assessed as increase in cell nuclei released from broken cell at 29.5 to 33.9 uM after 24 hrs using propidium iodine staining by flow cytometry. Format: functional, cell-based. Put shortly:
as §3

The test system of data set [18] is Ca-Ski. The experiment in a line: Induction of apoptosis in human CaSki cells assessed as decrease in DNA level at 29.5 to 33.9 uM after 24 hrs using propidium iodine staining by flow cytometry. Format: functional, cell-based. Put shortly:
as §3

For data set [19], the system named is Ca-Ski. The experiment in a line: Induction of apoptosis in human CaSki cells assessed as induction of active caspase-3 expression at 29.5 to 33.9 uM using FITC/DAPI staining by epifluorescence microscopy. Format: functional, cell-based. The procedure, abridged: as §4
The subject of data set [20] is PBMC. The experiment in a line: Antiproliferative activity human PBMC assessed as proliferating cells at 33.9 uM after 72 hrs using FITC-A staining by flow cytometry. The format is cell-based. Put shortly:
as §2

Data set [21] deals with Ca-Ski. Nature of the data set: Cell cycle arrest at G2/M-phase in human CaSki cells at 29.5 to 33.9 uM after 24 hrs using propidium iodine staining by flow cytometry. The format is functional, cell-based. Put shortly:
as §3

Data set [22] can be described thus: Cytotoxicity against human PHA-stimulated lymphocytes assessed as LDH release at 33.9 uM after 72 hrs by spectrophotometry. The format is cell-based. Particulars: lymphocyte. Put shortly: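 Lymphocytes exposed to compound or ethanol (10 µL/mL); PHA-activated lymphocytes (15 µL/mL) served as control. After 72 h, LDH released into the culture supernatant measured. Mean ± S.D. of three independent experiments with three repetitions.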

Data set [23] relates to Ca-Ski. The experiment in a line: Cell cycle arrest at S-phase in human CaSki cells at 29.5 to 33.9 uM after 24 hrs using propidium iodine staining by flow cytometry. The format is functional, cell-based. Put shortly: as §3
For data set [24], the system named is ViBo. The experiment in a line: Induction of apoptosis in human ViBo cells assessed as induction of active caspase-3 expression at 29.5 to 33.9 uM using FITC/DAPI staining by epifluorescence microscopy. The format is functional, cell-based. Put shortly: as §4

For the compound `CC(=O)O[C@H]1CC[C@@]2(C)C(=CC[C@H]3[C@@H]4C[C@H](OC(C)=O)[C@H]([C@H](C)C(=O)CC[C@@H](C)CO)[C@@]4(C)CC[C@@H]32)C1`, in the data set on Ca-Ski [1], inhibition was half-maximal at 47.1 µM (IC50).
As for `CC(=O)O[C@H]1CC[C@@]2(C)C(=CC[C@H]3[C@@H]4C[C@H](OC(C)=O)[C@H]([C@H](C)C(=O)CC[C@@H](C)CO[C@@H]5O[C@H](CO)[C@@H](O)[C@H](O)[C@H]5O)[C@@]4(C)CC[C@@H]32)C1`, the Activity was 27.91% in the data set on PBMC [2]; 11% in [3]; 6% with HeLa [6]; 1% with Ca-Ski [13]; “Dose-dependent effect” in the data set with Ca-Ski [1]; 72.09% in the data set on PBMC [20]. In [22], the Activity result is listed as “Non-toxic”. The result (in the data set on HeLa [4]; in the data set on ViBo [8]; in data set [9]; with HeLa [10]; in the data set with HeLa [11]; in [12]) was Active. Further, the outcome in the data set with HeLa [15], with Ca-Ski [16], in the data set with Ca-Ski [17], with Ca-Ski [18], in the data set on Ca-Ski [19] and in the data set with ViBo [24] was Active. The IC50 (commonly the concentration that inhibits the measured activity by half) with HeLa [5] amounted to 29.5 µM; in data set [7], 29.5 µM; in the data set on Ca-Ski [1] it was 33.9 µM. The result with Ca-Ski [14], in the data set on Ca-Ski [21] and in the data set on Ca-Ski [23] was inactive.
